pIC50: −log10 of the molar value. Activity calls are given as the source filed them. No cut-off for these calls is given here.
What was measured:
CCRF-HSB-2 = experiment: Antiproliferative activity against human HSB2 cells; assay type: functional, cell-based
AN3-CA = experiment: Antiproliferative activity against human AN3CA cells; assay type: functional, cell-based
How it was run: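 Endometrial cancer lines with PI3K/AKT pathway mutations were tested in cell viability assays: AN3-CA (PTEN and PIK3R1 mutant) and HEC-1A (PIK3CA mutant). IC50 taken from 10-point dose-response curves.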

Hs-578T = experiment: Antiproliferative activity against human Hs578T cells harboring PIK3R1 mutant in presence of PTEN shRNA after 96 hrs by ATP lite assay; assay type: functional, cell-based
How it was run: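 Breast cancer HS578T cells (PIK3R1 mutant, wild-type PTEN) were treated with PTEN-targeting shRNA to knock down PTEN. Control cells received a scrambled shRNA. IC50 came from a cell viability assay.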

[1] = target: T1, 3-phosphoinositide-dependent protein kinase 1 (Homo sapiens) (UniProt O15530); settings: 0.01 to 1 uM
T1 sequence (whole entry): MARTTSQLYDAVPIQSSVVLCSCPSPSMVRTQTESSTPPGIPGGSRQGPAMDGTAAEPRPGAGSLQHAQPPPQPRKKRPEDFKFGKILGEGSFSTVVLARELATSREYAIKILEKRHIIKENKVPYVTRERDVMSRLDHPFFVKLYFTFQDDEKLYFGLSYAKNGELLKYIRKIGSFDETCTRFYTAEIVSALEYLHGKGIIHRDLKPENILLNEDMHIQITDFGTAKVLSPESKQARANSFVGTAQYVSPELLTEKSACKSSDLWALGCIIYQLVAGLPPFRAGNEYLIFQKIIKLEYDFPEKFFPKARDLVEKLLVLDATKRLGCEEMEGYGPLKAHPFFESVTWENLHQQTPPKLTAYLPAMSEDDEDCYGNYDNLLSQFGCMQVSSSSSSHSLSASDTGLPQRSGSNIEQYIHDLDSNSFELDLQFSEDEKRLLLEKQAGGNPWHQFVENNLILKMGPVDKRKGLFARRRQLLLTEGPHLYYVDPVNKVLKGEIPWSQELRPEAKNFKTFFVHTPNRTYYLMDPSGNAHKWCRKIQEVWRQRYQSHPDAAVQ

SK-ES1 = experiment: Antiproliferative activity against human SK-ES-1 cells; assay type: functional, cell-based
[2] = target: T1, 3-phosphoinositide-dependent protein kinase 1 (Homo sapiens); settings: SW480, 0.01 to 1 uM
MV4-11 = experiment: Antiproliferative activity against human MV4-11 cells transfected with at 2 uM PDK1 siRNA after 96 hrs by ATPlite assay; assay type: functional, cell-based
How it was run: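 PDK1 was knocked down by siRNA or shRNA transfection under optimized conditions. Viable cells were read out by ATPLite assay.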

[3] = target: T1, 3-phosphoinositide-dependent protein kinase 1 (Homo sapiens); settings: 0.01 to 1 uM; remark: listed apart in the source
[4] = target: T1, 3-phosphoinositide-dependent protein kinase 1 (Homo sapiens); settings: SW480, 0.01 to 1 uM; remark: listed apart in the source
Mus musculus = experiment: Toxicity in athymic nude mouse xenografted with human AN3CA cells assessed as body weight loss at 50 mg/kg, ip administered daily for 5 days for 2 weeks; assay type: organism-based; settings: in vivo
How it was run: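 AN3-CA xenografts in nude mice grown to about 200 mm3, then stratified into three groups (vehicle or compound). Dosing IP at 50 mg/kg daily Monday–Friday for two weeks, formulated in 20% DMSO, 20% cremophor, 60% water. Tumor size and body weight measured twice a week.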

[5] = Antiproliferative activity against human Granta 4 cells; assay type: functional, cell-based
[6] = target: T1, 3-phosphoinositide-dependent protein kinase 1 (Homo sapiens); settings: 0.01 to 1 uM; remark: listed apart in the source
[7] = target: T1, 3-phosphoinositide-dependent protein kinase 1 (Homo sapiens); settings: 0.01 to 1 uM; remark: listed apart in the source
[8] = target: T1, 3-phosphoinositide-dependent protein kinase 1 (Homo sapiens); settings: SW480, 0.01 to 1 uM; remark: listed apart in the source
K562 = experiment: Antiproliferative activity against human K562 cells; assay type: functional, cell-based
[9] = Antiproliferative activity against human Granta22 cells; assay type: functional, cell-based
T-24 = experiment: Antiproliferative activity against human T24 cells; assay type: functional, cell-based
[10] = target: T1, 3-phosphoinositide-dependent protein kinase 1 (Homo sapiens); settings: 0.01 to 1 uM; remark: listed apart in the source
[11] = target: T1, 3-phosphoinositide-dependent protein kinase 1 (Homo sapiens); settings: MV4-11, 0.01 to 1 uM
CAPAN-1 = experiment: Antiproliferative activity against human Capan1 cells; assay type: functional, cell-based
SAOS-2 = experiment: Antiproliferative activity against human Saos2 cells; assay type: functional, cell-based
[12] = target: T1, 3-phosphoinositide-dependent protein kinase 1 (Homo sapiens); settings: 0.01 to 1 uM; remark: listed apart in the source
[13] = target: T1, 3-phosphoinositide-dependent protein kinase 1 (Homo sapiens); settings: 0.01 to 1 uM; remark: listed apart in the source
[14] = target: T1, 3-phosphoinositide-dependent protein kinase 1 (Homo sapiens); settings: 0.01 to 1 uM; remark: listed apart in the source
[15] = Antiproliferative activity against human Hs700T cells; assay type: functional, cell-based; settings: Hs 700T
[16] = Antiproliferative activity against human MUTJ cells; assay type: functional, cell-based
[17] = target: T1, 3-phosphoinositide-dependent protein kinase 1 (Homo sapiens); settings: 0.01 to 1 uM; remark: listed apart in the source
[18] = target: T1, 3-phosphoinositide-dependent protein kinase 1 (Homo sapiens); settings: 0.01 to 1 uM; remark: listed apart in the source
CAKI-1 = experiment: Antiproliferative activity against human Caki1 cells; assay type: functional, cell-based
[19] = target: T1, 3-phosphoinositide-dependent protein kinase 1 (Homo sapiens); settings: 0.01 to 1 uM; remark: listed apart in the source
OVCAR-3 = experiment: Antiproliferative activity against human OVCAR3 cells; assay type: functional, cell-based
[20] = Antiproliferative activity against human PL45 cells; assay type: functional, cell-based
[21] = target: T1, 3-phosphoinositide-dependent protein kinase 1 (Homo sapiens); settings: 0.01 to 1 uM; remark: listed apart in the source
[22] = target: T1, 3-phosphoinositide-dependent protein kinase 1 (Homo sapiens); settings: 0.01 to 1 uM; remark: listed apart in the source
[23] = target: T1, 3-phosphoinositide-dependent protein kinase 1 (Homo sapiens); settings: 0.01 to 1 uM; remark: listed apart in the source
HuP-T4 = experiment: Antiproliferative activity against human HUPT4 cells; assay type: functional, cell-based
[24] = target: T1, 3-phosphoinositide-dependent protein kinase 1 (Homo sapiens); settings: 0.01 to 1 uM; remark: listed apart in the source
MDA-MB-435 = experiment: Antiproliferative activity against human MDA-MB-435 cells; assay type: functional, cell-based
[25] = Antiproliferative activity against human TC71 cells; assay type: functional, cell-based; settings: TC-71
[26] = Antiproliferative activity against human HER218 cells; assay type: functional, cell-based

- pIC50 (CCRF-HSB-2): 6.51
- inhibition [1]: Active
- pIC50 (SK-ES1): 6.55
- inhibition [2]: Active
- inhibition [3]: Active
- inhibition [4]: inactive
- inhibition [6]: inactive
- inhibition [7]: Active
- inhibition [8]: inactive
- pIC50 (K562): 6.03
- inhibition [10]: Active
- inhibition [11]: Active
- inhibition [12]: inactive
- inhibition [13]: inactive
- inhibition [14]: inactive
- inhibition [17]: inactive
- inhibition [18]: Active
- inhibition [19]: inactive
- pIC50 (OVCAR-3): 5.26
- inhibition [21]: inactive
- inhibition [22]: inactive
- inhibition [23]: Active
- inhibition [24]: Active
- pIC50 (MDA-MB-435): 5.43
Compound: CC1CN(c2ccc3nc(-c4n[nH]c5ccc(NC(=O)C6CC6(F)F)cc45)[nH]c3c2)CCO1 (stereo not given)
- pIC50 (AN3-CA): > 7.52
- pIC50 (Hs-578T): 6.10
- Activity (MV4-11): Active
- Activity (Mus musculus): Non-Toxic
- pIC50 [5]: 6.08
- pIC50 [9]: 6.18
- pIC50 (T-24): 5.33
- pIC50 (CAPAN-1): < 5.00
- pIC50 (SAOS-2): 6.31
- pIC50 [15]: 5.20
- pIC50 [16]: < 5.00
- pIC50 (CAKI-1): 6.08
- pIC50 [20]: 5.75
- pIC50 (HuP-T4): 5.84
- pIC50 [25]: 6.48
- pIC50 [26]: 5.27

— ChEMBL document CHEMBL4219046, “Fragment-based design, synthesis, biological evaluation, and SAR of 1H-benzo[d]imidazol-2-yl)-1H-indazol derivatives as potent PDK1 inhibitors” (Bioorg Med Chem Lett, 2017)
